Data on four molecules can be found in PMC11542020 (Blood Cancer Journal, 2024).

In series [1] the test system is T-ALL PDX (ALL-8). Nature of the series: Histopathologic analysis of mouse skull and brain to assess tumor burden. The settings on record: 10 mg/kg IP Days 0, 7, 14. Type of series: in vivo, human.
Series [2] concerns T-ALL PDX (ALL-8). Description: In vivo consolidation therapy comparison, ALL-8 in NSG mice. The arrangement: species or system human. Put shortly:
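ALL-8-engrafted mice received test compound 5 mg/kg IP on Days 0 and 7, alone or with Ara-C and 6-mercaptopurine (each 12.5 mg/kg IP, Days 0–4 and 7–11). Comparators were cyclophosphamide (75 mg/kg IP, Days 0 and 7) and vehicle. Human CD45⁺ in PB was tracked over time. At Day 28, or at event for vehicle, PB, BM and spleen were assessed as % huCD45⁺ of mouse CD45⁺ (3 mice).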

For series [3], the system named is T-ALL PDX (ALL-8). Description: In vivo relapsed/refractory therapy comparison. The arrangement: species or system human.
For series [4], the system named is ALL-11/AKR1C3. Nature of the series: Ex vivo cytotoxicity assay on ALL-11 PDX overexpressing AKR1C3. The series is classed as cell-based. Conditions: Homo sapiens, 48 h. The method in brief:
(§1)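 Patient-derived xenograft leukemia cells were cultured ex vivo in AIM V medium at a density optimized for each xenograft (1–5 × 10⁶ cells per mL). ALL-11 cells were lentivirally transduced with AKR1C3 or with empty vector. Viability was read by resazurin or CellTiter-Glo. IC₅₀ was interpolated from nonlinear regression curves, with three biological experiments.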

Series [5] in a line: Preliminary tolerability studies in cynomolgus monkeys. The series is classed as in vivo, cynomolgus monkey.
The nature of series [6]: Plasma protein binding. The series is classed as in vitro ADME. Conditions: mouse.
Series [7] relates to ALL-11/AKR1C3. Description: In vivo efficacy against ALL-11/AKR1C3 in mice. Conditions: 25 mg/kg IP Days 0, 7, 14. The arrangement: species or system human. Put shortly:
(§2)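 Mice engrafted with the patient-derived xenograft were dosed IP and their peripheral blood % human CD45⁺ was monitored. An event was defined as huCD45⁺ >25% in PB. Event-free survival of treated and vehicle cohorts was compared as T-C and T/C. Studies used either n = 6 mice per treatment or single-mouse testing (n = 1).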

Series [8] has as its system T-ALL PDX (ALL-8). Description: In vivo dose response study, conventional, T-ALL PDX ALL-8 in NSG mice. The arrangement: species or system human.
A further series concerns B-ALL PDXs. Nature of the series: Ex vivo cytotoxicity assay. Type of series: cell-based, human. Put shortly: as §1
Series [9] in a line: ACHM-025 pharmacokinetic analysis of murine brain. The series is classed as in vivo. The settings on record: female, NSG, mouse, intraperitoneal, 25 mg/kg.
Series [10] can be described thus: Plasma protein binding. Type of series: in vitro ADME. Conditions: human.
For another series, the system named is 25 T-ALL PDXs. Description: In vivo single mouse trial. The arrangement: species or system human. The settings on record: 25 mg/kg IP Days 0, 7, 14.
The test system of series [11] is T-ALL PDX (ALL-8). Nature of the series: Minimal residual disease. The series is classed as in vivo, human. Conditions: not within the quantitative range of the assay.
Series [12] in a line: ACHM-025 pharmacokinetic analysis of murine plasma. Type of series: in vivo. The settings on record: female, NSG, mouse, ip, 25 mg/kg, across the dose levels 5, 10, 25 mg/kg IP.
Another series has as its system T-ALL PDXs. Description: Ex vivo cytotoxicity assay. Type of series: cell-based, human. Put shortly: as §1
Series [13] deals with ALL-11/EV. Nature of the series: Ex vivo cytotoxicity assay on ALL-11 PDX empty vector. The series is classed as cell-based. The settings on record: Homo sapiens, 48 h. Put shortly: as §1
Series [14] can be described thus: ACHM-025 tolerability in naïve immunodeficient mice. Type of series: in vivo, mouse. Conditions: 25 mg/kg via IP weekly ×3.
Series [15] relates to ALL-11/EV. Nature of the series: In vivo efficacy against ALL-11/EV in mice. The arrangement: species or system human. Conditions: 25 mg/kg IP Days 0, 7, 14. The method in brief: as §2
Series [16] relates to T-ALL PDX (ALL-31). Description: In vivo efficacy, conventional study, T-ALL PDX ALL-31 in NSG mice. The arrangement: species or system human. Conditions: 25 mg/kg IP Days 0, 7, 14.
For series [17], the system named is T-ALL PDX (ALL-31). Conditions: OBI-3424 2.5 mg/kg, PR-104 200 mg/kg; cited from earlier work.
Series [18] deals with T-ALL PDX (ALL-8). The settings on record: OBI-3424 2.5 mg/kg, PR-104 200 mg/kg; cited from earlier work.
Where [19] appears, read: ACHM-025 10 mg/kg IP Days 0, 7, 14, nelarabine 125 mg/kg IP Days 0–4, 14–18, alone or combined.

Like-named read-outs stand apart in the source and are kept apart here.

Consider `CN1CCN(S(=O)(=O)c2cc([N+](=O)[O-])ccc2N(CCOS(C)(=O)=O)CCOS(C)(=O)=O)CC1` [ACHM-025, ((2-((4-methylpiperazin-1-yl)sulfonyl)-4-nitrophenyl)azanediyl)bis(ethane-2,1-diyl) dimethanesulfonate], for which the “leukemic infiltration of the calvarial bone marrow at Day 28 (H&E, TdT)” value with T-ALL PDX (ALL-8) [1] is given as “no observable leukemic infiltration”. Also, the “human leukemia levels in the PB, BM and spleen at Day 28” value with T-ALL PDX (ALL-8) [2] (ACHM-025 5 mg/kg IP Days 0, 7) was “undetectable levels”. For the same molecule, in the series with T-ALL PDX (ALL-8) [2] (ACHM-025 5 mg/kg IP Days 0, 7, for six consecutive weeks), the “human leukemia cells in the murine PB” value is listed as below 1%. Also, in the series with T-ALL PDX (ALL-8) [3], the “human leukemia cells in the BM at Day 28 by flow cytometry” value is “no detectable human leukemia cells”. Besides, the “EFS (median event free survival)” value in the series with T-ALL PDX (ALL-8) [3] (setting [19]) worked out at 207 days. The ORM result in the series on T-ALL PDX (ALL-8) [3] (setting [19]) is listed as “MCRs”; in the series with T-ALL PDX (ALL-8) [8] (10 mg/kg IP Days 0, 7, 14), “MCRs”; in the series with T-ALL PDX (ALL-8) [8] (15 mg/kg IP Days 0, 7, 14), “MCRs”; in the series on T-ALL PDX (ALL-8) [8] (25 mg/kg IP Days 0, 7, 14), “MCRs”. Also, in the series on T-ALL PDX (ALL-8) [3] (setting [19]), the T-C is listed as 198 days. Further, the T/C with T-ALL PDX (ALL-8) [3] (setting [19]) was 22.5 days. Further, the IC50 (as a rule, the point on the concentration scale where inhibition reaches its midpoint) turned out to be 13.1 nM in the series with ALL-11/AKR1C3 [4]; 840 nM in the series with B-ALL PDXs (Homo sapiens, 48 h, read-out: Median IC50, median of 6 B-ALL PDXs, 48 h); 29 nM in the series on T-ALL PDXs (Homo sapiens, 48 h, read-out: Median IC50, median of 6 T-ALL PDXs, 48 h); 1260 nM with ALL-11/EV [13]. Besides, the single dose-limiting toxicity entry in [5] (0.6 mg/kg) was “neutropenia”. Also, the “all other hematological, clinical chemistry, urinalysis and histopathology parameters” value in series [5] (2.0 mg/kg, the highest dose tested) is reported as “within normal range”. Also, the well tolerated doses in series [5] (preliminary studies) is given as at most 0.5 mg/kg. For the same molecule, the free fraction (fraction unbound) (usually the share of the substance not bound to proteins or other matrix) at 5 µmol/L is 0.569 in “Plasma protein binding [6]” and 0.646 in “Plasma protein binding [10]”. In addition, the “Treated EFS” value stood at 104 days in the series on ALL-11/AKR1C3 [7] and 49.1 days in the series with ALL-11/EV [15]. The “mice with no detectable human leukemia cells in the PB at 250 days after the last treatment” value with T-ALL PDX (ALL-8) [8] (25 mg/kg IP Days 0, 7, 14) is recorded as 5 out of 6. Moreover, the “human leukemia cells in the PB, BM, spleen, kidney or liver at Day 28” value in the series with T-ALL PDX (ALL-8) [8] (any of the three doses (10, 15 or 25 mg/kg)) was “no detectable human leukemia cells”. Also, the concentration at 0.25 h in [9] amounted to 140 nM. The “PDXs that did not reach event during the 250 day monitoring period following the final treatment” value with 25 T-ALL PDXs is recorded as 7/25. In addition, the “MRD in BM samples at Day 28 (PCR-based assay)” value in the series on T-ALL PDX (ALL-8) [11] is “MRD positive”. Moreover, the Cmax (in general, the peak of the concentration-time curve) in series [12] (Cmax) was 1600 to 9300 nM. Further, the area under the curve AUC(0-inf) – broadly, total exposure, with the tail of the curve extrapolated – in series [12] (total plasma exposure (AUC0-inf)) lay within 0.5 to 3.3 µM·h. In addition, the Tolerability result in [14] is recorded as “well tolerated”. In the series with T-ALL PDX (ALL-31) [16], the “Median EFS” value is reported as above 332 days. For the same molecule, the “human leukemia cells in the murine peripheral blood (PB)” value in the series with T-ALL PDX (ALL-31) [16] was below 1%. The “mice that did not relapse over the >300-day observation period following the last treatment” value in the series with T-ALL PDX (ALL-31) [16] is listed as 3 out of 5. Besides, the “time for which human leukemia cells in PB <1% was maintained” value in the series with T-ALL PDX (ALL-31) [16] came out at 10 consecutive weeks.
As for `COc1nc(N)nc2c1ncn2[C@@H]1O[C@H](CO)[C@@H](O)[C@@H]1O` [Nelarabine, nelarabine, reference compound], in the series on T-ALL PDX (ALL-8) [3] (setting [19]), the “EFS (median event free survival)” value is reported as 28.4 days, the T-C is recorded as 19.1 days and the T/C is 3.1 days. Moreover, the “human leukemia levels in the PB, BM or spleen at Day 28” value with T-ALL PDX (ALL-8) [3] (nelarabine 125 mg/kg IP Days 0–4, 14–18) is given as “did not significantly decrease”.
Regarding `CS(=O)(=O)OCCN(CCBr)c1c(C(=O)NCCO)cc([N+](=O)[O-])cc1[N+](=O)[O-]` [PR-104A, reference compound], the half-maximal inhibitory concentration (IC50) in the series with B-ALL PDXs (read-out: Median IC50, median of B-ALL PDXs) came to 26600 nM; with T-ALL PDXs (read-out: Median IC50, median of T-ALL PDXs), 1800 nM.
Regarding `CS(=O)(=O)OCCN(CCBr)c1c(C(=O)NCCOP(=O)(O)O)cc([N+](=O)[O-])cc1[N+](=O)[O-]` [PR-104], the “delay of leukemia progression” value in the series on T-ALL PDX (ALL-31) [17] is given as 44.4 days; in the series on T-ALL PDX (ALL-8) [18], 54.3 days.
